Compound activity as filed in PubChem BioAssay.
An excerpt weighted towards active compounds, which were near 2.7% of everything screened.
E-selectin induc: induces E-selectin expression in human endothelial cells; P16581; HUVEC E-selectin immunofluorescence imaging; normalized: neutral wells 0, TNF-alpha wells 100; activation, % at 7.58 µM; actives 0.37% (n = 260,000);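 active = mean E-selectin-positive cell signal at least 10% of the positive control, reached in at least 60% of replicates, without over 20% cell loss; inconclusive = no rule given, readout overlaps actives, possibly toxicity-flagged; inactive = the rest, including those meeting only one limit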
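Test system – human umbilical vein endothelial cells (HUVEC), E-selectin induction · Input – 3,000 HUVEC seeded per well · Buffer or medium – EGM-2, gelatin · Compound dosing – single-point compound dose · Detection – immunofluorescence imaging · Measure – percent E-selectin-positive cells · Controls – TNF-alpha high, DMSO low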
S100A4 inh HTS: blocks human S100A4 binding to myosin IIA peptide. P26447. S100A4/TAMRA-MyoIIA peptide fluorescence polarization. inhibition, % at 10.7 µM. actives 0.14% (n = 360,000). AID 652163;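 active = mean inhibition of at least 70% across replicates, with every replicate also reaching that level; inconclusive = mean inhibition reaches 70% but some replicates fall short; inactive = mean inhibition below 70%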
Target sequence (P26447 whole entry, looked up): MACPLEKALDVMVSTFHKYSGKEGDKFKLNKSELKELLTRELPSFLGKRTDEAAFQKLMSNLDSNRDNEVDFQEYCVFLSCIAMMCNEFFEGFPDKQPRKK
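Material: S100A4 monomer protein | Medium: HEPES pH 7.2 with CaCl2, KCl, NaCl, DTT, Triton | Reagent: Labelled myosin peptide probe, 5 nM | Doses: One dose per compound | Times: 5 min incubation before reading | Benchmarks: Neutral control DMSO, positive control TFP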
F508del corr: correctors of CFTR F508del function in bronchial epithelial cells; actives 0.36% (n = 350,000); CFBE cells, YFP halide quenching; stimulated with forskolin plus potentiator P3; % fluorescence drop versus neutral controls; activity (quench increase), % at 7.58 µM;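 active = mean added fluorescence quench of at least 8% versus neutral control, with both replicates also reaching 8%; inconclusive = only one of the mean or replicate conditions met; inactive = mean below 8% and not both replicates reaching 8%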;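 note: cells transiently co-express mutant CFTR-F508del with the halide-sensitive YFP; corrector assay measuring rescue of mutant channel to the surface after 24 h compound exposure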
FGF22 binding-1: binders of recombinant human FGF22 by thermal shift | Q9HCT0 | SYPRO orange fluorescence; percent of sucrose octasulfate shift, DMSO zero | activity (Tm shift, normalised), % at 9.99 µM | actives 1.5% (n = 340,000);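 active = mean Tm shift, scaled 0 neutral to 100 positive control, at about 1.3% or above, every replicate too, limit read from the data; inconclusive = no clear call, values can overlap the other calls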
Target sequence (Q9HCT0 whole entry, looked up): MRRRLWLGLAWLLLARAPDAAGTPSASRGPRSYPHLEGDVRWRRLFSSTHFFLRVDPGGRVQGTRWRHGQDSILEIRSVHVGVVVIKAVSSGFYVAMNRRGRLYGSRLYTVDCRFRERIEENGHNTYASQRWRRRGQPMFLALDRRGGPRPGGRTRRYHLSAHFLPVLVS
Env fusion inh: inhibitors of HIV Env-mediated cell fusion; HeLa-JRFL Env/CEM21 cell fusion, luciferase; inhibition, % at 12.3 µM; actives 1.1% (n = 360,000); AID 651610;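 active = mean replicate inhibition score of at least 50 and every replicate individually at or above 50; inconclusive = only one of the two criteria met; inactive = mean below 50 and not all replicates reaching 50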;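 note: 0% = plate neutral controls and 100% = maraviroc near 300 nM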
FGF22 binding-2: FGF22 (human) binding in thermal shift. shares compounds with FGF22 binding-1. recombinant FGF22 thermal shift, SYPRO orange fluorescence. thermal shift activity, °C (ΔTm) at 38 µM. actives 2% (n = 1,000). AID 720646;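 active = fitted rise in melting shift crosses a set limit at or below the top valid dose tested; inconclusive = flat fit at mid-level activity, or a poor quality fit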
TSA no protein: counter-screen for FGF22 binders: compound-only thermal shift, no protein. AID 743019. AC50, µM (highest dose often 38 µM). actives 2% (n = 1,000). shares compounds with FGF22 binding-1. compound-only SYPRO orange thermal shift counter-screen;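 active = rising signal whose fitted curve reaches the 0.54 level within the top valid dose, showing a melting point, actives reach about 13 µM in these data; inactive = the rest, including activity in the opposite direction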; note: value is where the raw curve crosses a fixed level and not half-maximal
Active calls of the source: *; [ ] = another dose, or the depositor's remark.

`COc1cccc(C(=O)Nc2cccc(NC(=O)c3cccs3)c2)c1` gave S100A4 inh HTS -5, F508del corr -3, FGF22 binding-1 1.9*, Env fusion inh 5, FGF22 binding-2 -0.032 and TSA no protein inactive.
Screening Cc1cc(C(=O)O/N=C(\N)c2ccncc2)ccc1[N+](=O)[O-] returned E-selectin induc 4, S100A4 inh HTS -6, F508del corr 0, FGF22 binding-1 18*, Env fusion inh -50, FGF22 binding-2 0.21 and TSA no protein inactive.
Cc1[nH]c2ccccc2c1C(=O)C(=O)NCCOc1ccccc1 was read as S100A4 inh HTS -2, F508del corr 2, FGF22 binding-1 17*, Env fusion inh -14, FGF22 binding-2 0.084 and TSA no protein inactive.
For COc1ccc(NS(=O)(=O)c2cccc(C(=O)NNC(=O)c3ccccc3O)c2)cc1 the results were S100A4 inh HTS -20, F508del corr 2, FGF22 binding-1 2.0*, Env fusion inh 1, FGF22 binding-2 0.093 and TSA no protein inactive.
`O=C(COC(=O)C1=COCCO1)Nc1ccc2c(c1)OCO2` gave Env fusion inh -16.
`COC(=O)[C@@H]1[C@@H](CO)[C@@H]2Cn3c(ccc(-c4ccc(F)cc4)c3=O)[C@@H]2N1C(=O)C1CCC1` gave E-selectin induc 0, S100A4 inh HTS 1, FGF22 binding-1 0 and Env fusion inh 7[16.7 µM].
`COc1ccccc1-c1cnc2c(c1)C(=O)N([C@@H](C)CO)C[C@H](C)[C@H](CN(C)C(=O)c1cccnc1)O2` gave E-selectin induc 0, S100A4 inh HTS 25, F508del corr -2, FGF22 binding-1 1.9*, Env fusion inh 5[16.7 µM], FGF22 binding-2 0.27 and TSA no protein inactive.
O=C(C[C@H]1CC[C@@H](NC(=O)Nc2cc(F)ccc2F)[C@H](CO)O1)NCc1ccc2c(c1)OCO2 was read as E-selectin induc 0, S100A4 inh HTS 8, F508del corr -1, FGF22 binding-1 0 and Env fusion inh 6[16.7 µM].
For COC(=O)[C@]1(C)N[C@H](c2ccc(-c3ccccc3)cc2)[C@@H]2C(=O)N(C)C(=O)[C@@H]21 the results were E-selectin induc 0, S100A4 inh HTS -2, F508del corr 1, FGF22 binding-1 8.1*, Env fusion inh -26, FGF22 binding-2 -0.025 and TSA no protein inactive.
Screening CCCC(=O)Nc1ccc2c(c1)C(=O)N(C)C[C@H](OC)[C@H](C)CN(Cc1ccccc1F)[C@H](C)CO2 returned E-selectin induc 0, S100A4 inh HTS 14, F508del corr -2 and FGF22 binding-1 0.
`COc1cccc(S(=O)(=O)N2C[C@@H](O)COC[C@@H]3O[C@@H](CC(=O)Nc4ccccc4)CC[C@H]32)c1` gave E-selectin induc 0, S100A4 inh HTS 2, F508del corr -2, FGF22 binding-1 1.3*, Env fusion inh -7[16.7 µM], FGF22 binding-2 -0.24[42 µM] and TSA no protein inactive.
`COCCNC(=O)[C@H]1[C@H](CO)[C@H]2Cn3c(ccc(-c4ccc(F)cc4)c3=O)[C@@H]1N2C(=O)NC(C)C` gave E-selectin induc 0, S100A4 inh HTS -2, F508del corr 4, FGF22 binding-1 14*, FGF22 binding-2 0.26[42 µM] and TSA no protein inactive.
Screening CN1CCN(C(=O)C[C@H]2C=C[C@@H](NC(=O)c3ccc4c(c3)OCO4)[C@H](CO)O2)CC1 returned E-selectin induc 0, S100A4 inh HTS 5, F508del corr 0, FGF22 binding-1 1.2*, Env fusion inh 12[16.7 µM], FGF22 binding-2 0.14[42 µM] and TSA no protein inactive.
COc1ccc2c3c(n(C)c2c1)[C@@H](CO)N(C)CC31CCN(S(=O)(=O)c2cn(C)cn2)CC1 was read as E-selectin induc 0 and F508del corr -1.
